Measured values collected from several papers.
Each line is one published result; the experiments were not run side by side.

Compound	test system	setting	Cmax
CN(C)C(=O)c1cc2cnc(Nc3ccc(-c4ccc5c(=O)cc(N6CCOCC6)oc5c4)cc3)nc2n1C1CCCC1.Cl	BALB/c mouse, plasma	oral, 20 mg/kg	3300 ng/mL
OCc1nc2ccc(NCc3ccc(C(F)(F)F)cc3)cc2[nH]1	male BALB/c mouse, plasma	intravenous, 1 mg/kg	378 ng/mL
NCc1ccc(-c2nn(Cc3ccccc3)c3ccccc23)o1	male CD-1 mouse, plasma	oral, 10 mg/kg	395 ng/mL
Cc1cc(-c2ccnc3[nH]cc(F)c23)cc(F)c1[C@@]1(O)[C@H](C)CN(C2CCS(=O)(=O)CC2)C[C@@H]1C	male CD-1 mouse, plasma	oral, 3 mg/kg	750 ng/mL
Cc1ccc(N(c2ccc(NC(=O)CN(C)c3ccccc3N3CCCC3=O)cc2)C(C)C)cc1	male CD-1 mouse, plasma	oral, 20 mg/kg	1000 ng/mL
Cc1ncsc1-c1ccc([C@H](CC(=O)N2CC3(C2)CN(c2ccc(C#Cc4ccc(C(=O)N5CCC(n6cc(-c7ccc8c(c7)CCN8C(=O)Cc7cccc(OC(F)(F)F)c7)c7c(N)ncnc76)CC5)cc4)cn2)C3)NC(=O)[C@@H]2C[C@@H](O)CN2C(=O)[C@@H](NC(=O)C2(F)CC2)C(C)(C)C)cc1	male C57BL/6 mouse, plasma	intravenous, 1 mg/kg	19000 ng/mL
COC1=CC(c2ccc[nH]2)=N/C1=C\c1cc(Cc2ccc(OC(F)(F)F)cc2)c(C)[nH]1.Cl	male CD-1 mouse, plasma	oral, 40 mg/kg, single dose	161 ng/mL
O=C1CCC(N2Cc3cc(C4CCN(Cc5ccccc5)CC4)ccc3C2=O)C(=O)N1 (centres unmarked)	male CD-1 mouse, plasma	intravenous, 1 mg/kg	204 ng/mL
Cc1ccc(OCC(=O)N[C@@H](Cc2c[nH]c3ccccc23)C(=O)OC(C)C)cc1	male Sprague-Dawley mouse, plasma	oral, 20 mg/kg	2560 ng/mL
Cc1cc(-c2ccnc3[nH]cc(F)c23)cc(F)c1[C@@]1(O)[C@H](C)CN(C(=O)CN)C[C@@H]1C	male CD-1 mouse, plasma	oral, 3 mg/kg	1260 ng/mL
Cc1ncsc1-c1ccc([C@H](C)NC(=O)[C@@H]2C[C@@H](O)CN2C(=O)[C@@H](NC(=O)CCc2ccc(C#Cc3ccc(C(=O)NCCCn4cc(-c5ccc6c(c5)CCN6C(=O)Cc5cccc(OC(F)(F)F)c5)c5c(N)ncnc54)cc3)cn2)C(C)(C)C)cc1	male C57BL/6 mouse, plasma	intravenous, 1 mg/kg	11900 ng/mL
OCc1ccc(-c2nn(Cc3ccccc3)c3ccccc23)o1	male CD-1 mouse, plasma	intraperitoneal, 30 mg/kg	5540 ng/mL
CC[C@H](C)[C@H](NC(=O)[C@H](CCC(=O)O)NC(=O)[C@H](CO)NC(=O)[C@@H](NC(=O)[C@@H](N)CO)C(C)C)C(=O)N[C@@H](CCC(N)=O)C(=O)N[C@@H](CC(C)C)C(=O)N[C@@H](CCSC)C(=O)N[C@@H](Cc1cnc[nH]1)C(=O)N[C@@H](CC(N)=O)C(=O)N[C@@H](CC(C)C)C(=O)NCC(=O)N[C@@H](CCCCN)C(=O)N[C@@H](Cc1cnc[nH]1)C(=O)N[C@@H](CC(C)C)C(=O)N[C@@H](CC(N)=O)C(=O)N[C@@H](CO)C(=O)N[C@@H](CCSC)C(=O)N[C@@H](CCC(=O)O)C(=O)N[C@@H](CCCNC(=N)N)C(=O)N[C@H](C(=O)N[C@@H](CCC(=O)O)C(=O)N[C@@H](Cc1c[nH]c2ccccc12)C(=O)N[C@@H](CC(C)C)C(=O)N[C@@H](CCCNC(=N)N)C(=O)N[C@@H](CCCCN)C(=O)N[C@@H](CCCCN)C(=O)N[C@@H](CC(C)C)C(=O)N[C@@H](CCC(N)=O)C(=O)N[C@@H](CC(=O)O)C(=O)N[C@H](C(=O)N[C@@H](Cc1cnc[nH]1)C(=O)N[C@@H](CC(N)=O)C(=O)N[C@@H](Cc1ccccc1)C(N)=O)C(C)C)C(C)C	female CD-1 mouse, serum	intravenous, 10 nmol/kg	8 nM
COC1=CC(c2ccc[nH]2)=N/C1=C\c1[nH]c(Cc2ccc(OC(F)(F)F)cc2)cc1Cc1ccc(OC(F)(F)F)cc1	male CD-1 mouse, liver	oral, 40 mg/kg, single dose	20300 ng/mL
